ChEMBL document CHEMBL3244228, “Synthesis and biological properties of 2-, 5-, and 6-fluoronorepinephrines” (J Med Chem, 1979)
The source made the active and inactive calls. The calls are words filed in the database; no cut-off is given here.

Tests used:
[1] = target: Adrenergic receptor alpha; assay: Agonist activity at alpha-adrenergic receptor in Sprague-Dawley rat cerebral cortex assessed as [3H]cAMP accumulation by liquid scintillation spectroscopy in presence of propranolol; assay type: functional, tissue-based
Method in brief: (§1)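 Male Sprague-Dawley rat cerebral cortical slices (260 μm, cross-chopped) are preincubated 15 min in Krebs-Ringer bicarbonate glucose buffer, labelled 40 min at 37 °C with adenine (30 μM) plus [3H]adenine, then equilibrated 5 min. Amines are applied at 1 to 100 μM for 10 min, with propranolol 10 μM for α responses and phentolamine 10 μM for β responses. Cyclic [3H]AMP is isolated from TCA extracts on a double column, corrected for carrier recovery and reported as percent conversion. EC50 from six dose-response curves.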

Adrenergic receptor beta [2] = target: T1, Adrenergic receptor beta (Rattus norvegicus, UniProt P18090+P10608+P26255); assay: Displacement of [3H]dihydroalprenolol from beta-adrenergic receptor in Sprague-Dawley rat cerebral cortical membrane
[3] = Agonist activity at beta-adrenergic receptor in Hartley guinea pig ileum assessed as maximal relaxation; assay type: tissue-based; settings: Cavia porcellus
Cavia porcellus [4] = species on record: Cavia porcellus; assay: Agonist activity at alpha-adrenergic receptor in Hartley guinea pig aorta assessed as maximal contraction in presence of beta-adrenergic receptor antagonist propranolol; assay type: tissue-based
Cavia porcellus [5] = species on record: Cavia porcellus; assay: Agonist activity at beta-adrenergic receptor in Hartley guinea pig atria assessed as maximal increase in contraction rate in presence of alpha-adrenergic receptor antagonist phentolamine
[6] = Agonist activity at alpha-adrenergic receptor in Hartley guinea pig aorta assessed as maximal contraction; assay type: tissue-based, Cavia porcellus
Method in brief: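 Aortic strip from 250-300 g male Hartley guinea pigs, in 10 mL Tyrode's solution at 37 °C aerated with 95% O2/5% CO2. Full concentration range, 0.1 to 100 μM. Response is percent of maximal contraction (largest contraction per dose relative to the maximum for (±)-NE). EC50 ± SD estimated from eight dose-response curves.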

[7] = Agonist activity at beta-adrenergic receptor in Hartley guinea pig atria assessed as maximal increase in contraction rate; set-up: species or system Cavia porcellus
Method in brief: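 Atria from 250-300 g male Hartley guinea pigs, bathed in 10 mL Tyrode's at 37 °C under 95% O2/5% CO2, dosed at 0.1 to 100 μM. Contraction rate read 60 s after each dose against the pre-experiment rate and expressed as percent of the maximal increase given by (±)-NE. EC50 ± SD from eight dose-response curves.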

Adrenergic receptor beta [8] = target: T1, Adrenergic receptor beta; assay: Agonist activity at beta-adrenergic receptor in Sprague-Dawley rat cerebral cortex assessed as [3H]cAMP accumulation by liquid scintillation spectroscopy in presence of phentolamine; assay type: functional, tissue-based; method in brief: as §1
Cavia porcellus [9] = species on record: Cavia porcellus; assay: Agonist activity at alpha-adrenergic receptor in Hartley guinea pig aorta assessed as maximal contraction in presence of alpha-adrenergic receptor antagonist phentolamine; assay type: tissue-based
Cavia porcellus [10] = species on record: Cavia porcellus; assay: Agonist activity at beta-adrenergic receptor in Hartley guinea pig atria assessed as maximal increase in contraction rate in presence of beta-adrenergic receptor antagonist propranolol
[11] = target: Adrenergic receptor alpha; assay: Displacement of [3H]WB4101 from alpha-adrenergic receptor in Sprague-Dawley rat cerebral cortical membrane
[12] = target: Adrenergic receptor alpha (Rattus norvegicus) (UniProt P15823+P23944+P43140+P22086+P19328+P22909); assay: Agonist activity at alpha-adrenergic receptor in Sprague-Dawley rat cerebral cortex assessed as [3H]cAMP accumulation by liquid scintillation spectroscopy in presence of propranolol and phentolamine; assay type: functional, tissue-based

Row | SMILES | EC50 [1] [µM] | EC50 (Adrenergic receptor beta [2]) [µM] | EC50 [3] [µM] | Activity (Cavia porcellus [4]) | Activity (Cavia porcellus [5]) | EC50 [6] [µM] | EC50 [7] [µM] | EC50 (Adrenergic receptor beta [8]) [µM] | Activity (Cavia porcellus [9]) | Activity (Cavia porcellus [10]) | EC50 [11] [µM] | Activity [12]
1 | Cl.NCC(O)c1cc(O)c(O)c(F)c1 (racemic) | 5 | 4 | 44 | Active | Active | 2.4 | 0.11 | 2 | inactive | inactive | 15 | –
2 | NCC(O)c1ccc(O)c(O)c1 (configuration not stated) | – | – | 15.6 | – | – | 2.6 | 0.7 | – | – | – | – | –
3 | Cl.NCC(O)c1cc(O)c(O)cc1F (racemic) | 5 | – | – | Active | Active | 2.5 | 72 | – | inactive | inactive | 3 | inactive
4 | Cl.NCC(O)c1ccc(O)c(O)c1F (racemic) | > 100 | – | – | Active | Active | 110 | 0.6 | – | inactive | inactive | > 100 | Active
